Data set [1] can be described thus: Lipophilicity, log D of the compound. Format: physicochemical. The settings on record: octanol/water; read-out: logD.
Data set [2] can be described thus: Solubility of the compound in phosphate buffered saline at pH 7.4. Format: physicochemical.
The target of data set [3] is T1, Histamine H1 receptor (Homo sapiens, UniProt P35367). Put plainly: Antagonist activity at human recombinant histamine H1 receptor expressed in intact CHO cells assessed as inhibition of histamine-induced cellular calcium mobilization by FLIPR assay. Format: functional, cell-based. In outline:
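Human recombinant H1 receptor in intact CHO cells; inhibition of agonist-induced calcium mobilization read with Fluo-4AM in FLIPR. EC50 came from a four-parameter logistic fit, and pA2 = log(DR−1) − log[B], where DR is the EC50 ratio versus control.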
For orientation: Calcium flux is commonly read through the fluorescence of an indicator in the cells.

Data set [4] concerns the target T2, Alpha-1A adrenergic receptor (Homo sapiens, UniProt P35348).
T2 sequence (P35348 whole entry): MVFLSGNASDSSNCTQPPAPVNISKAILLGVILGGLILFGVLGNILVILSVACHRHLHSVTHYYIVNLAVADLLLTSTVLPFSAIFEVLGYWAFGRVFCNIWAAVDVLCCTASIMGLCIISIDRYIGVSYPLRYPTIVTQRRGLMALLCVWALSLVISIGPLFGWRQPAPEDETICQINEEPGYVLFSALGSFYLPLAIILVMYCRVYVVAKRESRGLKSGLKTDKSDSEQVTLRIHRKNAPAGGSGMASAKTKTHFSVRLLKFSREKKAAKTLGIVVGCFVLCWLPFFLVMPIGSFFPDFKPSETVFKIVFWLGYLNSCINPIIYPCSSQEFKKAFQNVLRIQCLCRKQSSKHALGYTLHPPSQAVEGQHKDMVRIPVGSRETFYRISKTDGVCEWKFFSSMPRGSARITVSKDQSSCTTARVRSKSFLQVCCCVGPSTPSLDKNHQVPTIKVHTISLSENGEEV
Put plainly: Binding affinity to human adrenergic alpha1A receptor expressed in rat intact fibroblasts.

Data set [5] concerns the target T3, Alpha-1B adrenergic receptor (Homo sapiens, UniProt P35368).
T3 sequence (P35368 whole entry): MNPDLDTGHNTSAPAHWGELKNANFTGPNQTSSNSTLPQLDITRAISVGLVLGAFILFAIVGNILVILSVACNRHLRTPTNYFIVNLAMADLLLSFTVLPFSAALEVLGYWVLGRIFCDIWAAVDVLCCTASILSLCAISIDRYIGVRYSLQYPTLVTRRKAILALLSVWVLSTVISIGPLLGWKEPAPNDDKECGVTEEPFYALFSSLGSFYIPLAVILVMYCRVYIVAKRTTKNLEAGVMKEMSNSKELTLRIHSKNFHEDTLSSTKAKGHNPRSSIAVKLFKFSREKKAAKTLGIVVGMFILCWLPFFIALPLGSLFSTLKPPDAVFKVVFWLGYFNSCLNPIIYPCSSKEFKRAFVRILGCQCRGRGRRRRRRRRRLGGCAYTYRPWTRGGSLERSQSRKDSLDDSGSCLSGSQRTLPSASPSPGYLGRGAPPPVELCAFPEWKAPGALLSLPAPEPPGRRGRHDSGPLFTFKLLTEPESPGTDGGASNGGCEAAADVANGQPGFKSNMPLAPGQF
Description: Binding affinity to human adrenergic Alpha-1B receptor expressed in rat intact fibroblasts. In outline: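 Plate-based calcium imaging in intact Rat1 fibroblasts expressing the human α1B adrenoceptor.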

Data set [6] deals with T1, Histamine H1 receptor. Put plainly: Antagonist activity at human recombinant histamine H1 receptor expressed in intact CHO cells assessed as inhibition of histamine-induced cellular calcium mobilization at 100 nM after 30 mins by FLIPR assay. Format: functional, cell-based. The conditions noted are these: read-out: pA2 (converted). In outline: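 Intact CHO cells expressing recombinant human H1; Fluo-4AM calcium dye read on FLIPR. Histamine concentration-response curves run without or with antagonist at a single 100 nM, 30 min incubation. EC50 from four-parameter logistic fit; pA2 = log(DR-1) - log[B], DR being EC50 with antagonist over control EC50.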

The target of data set [7] is T4, Voltage-gated inwardly rectifying potassium channel KCNH2 (Homo sapiens, UniProt Q12809). Description: Displacement of labeled dofetilide human ERG.
Data set [8] concerns the target Histamine H2 receptor (Homo sapiens, UniProt P25021). Put plainly: Binding affinity to human histamine H2 receptor.
Data set [9] has as its target Histamine H4 receptor (Homo sapiens, UniProt Q9H3N8). Put plainly: Binding affinity to human histamine H4 receptor.
Data set [10] has as its target T4, Voltage-gated inwardly rectifying potassium channel KCNH2. Put plainly: Inhibition of human ERG by patch clamp assay. On the technique in general: Patch clamp records ionic current or voltage across a cell membrane.
Data set [11] concerns Heart. Description: Cardiotoxicity in rabbit heart assessed as induction of QT interval prolongation. Format: toxicity, tissue-based, Oryctolagus cuniculus.
Data set [12] relates to Liver microsomes. Description: Metabolic stability in human liver microsomes. Format: ADME, Microsome.
Data set [13] concerns Hepatocyte. Put plainly: Metabolic stability in human hepatocytes. Format: ADME, cell-based.
Data set [14] relates to Liver microsomes. Put plainly: Metabolic stability in rat liver microsomes. Type of data set: ADME, Microsome.
Data set [15] concerns Liver. Put plainly: Metabolic stability in dog liver microsomes. Type of data set: ADME, Canis lupus familiaris, Microsome.
Data set [16] is described as follows: Clearance in CD rat at 3 mg/kg, po and 1 mg/kg, iv. Type of data set: ADME, organism-based. The settings on record: in vivo. In outline: (§1)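 Male CD rats dosed 3.0 mg/kg po and 1.0 mg/kg iv, groups of 3 or 7 animals. Clearance, Vss, t1/2 and F are reported with ranges, and clearance is also expressed as % of liver blood flow.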
Data set [17] in a line: Clearance in Beagle dog at 3 mg/kg, po and 1 mg/kg, iv. Format: ADME, organism-based, Canis lupus familiaris. The conditions noted are these: in vivo. Summed up: (§2)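 Male Beagle dogs (n = 3) dosed 3.0 mg/kg po and 1.0 mg/kg iv. Clearance, Vss, t1/2 and F are given with ranges, and clearance as % of liver blood flow. Unchanged drug excreted in urine was measured over 24 h.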

Data set [18] in a line: Volume of distribution at steady state in CD rat at 3 mg/kg, po and 1 mg/kg, iv. Format: ADME, organism-based. The conditions noted are these: in vivo, read-out: Vdss. Summed up: as §1
Data set [19] can be described thus: Volume of distribution at steady state in Beagle dog at 3 mg/kg, po and 1 mg/kg, iv. Format: ADME, organism-based, Canis lupus familiaris. The settings on record: in vivo, read-out: Vdss. Summed up:
as §2

A short description of data set [20]: Half life in CD rat at 3 mg/kg, po and 1 mg/kg, iv. The settings on record: in vivo. Type of data set: ADME, organism-based. Summed up: as §1
Data set [21] in a line: Half life in Beagle dog at 3 mg/kg, po and 1 mg/kg, iv. Type of data set: ADME, organism-based, Canis lupus familiaris. The settings on record: in vivo. Summed up: as §2
Data set [22] has as its system Rattus norvegicus. Put plainly: Liver blood flow in CD rat at 3 mg/kg, po and 1 mg/kg, iv. Type of data set: ADME, organism-based. The conditions noted are these: in vivo. In outline: as §1
For data set [23], the system named is Canis familiaris. Description: Liver blood flow in Beagle dog at 3 mg/kg, po and 1 mg/kg, iv. Format: ADME, organism-based, Canis lupus familiaris. The conditions noted are these: in vivo. Summed up:
as §2

Data set [24] in a line: Oral bioavailability in CD rat at 3 mg/kg. Format: ADME, organism-based. The conditions noted are these: in vivo. In outline: as §1
A short description of data set [25]: Oral bioavailability in Beagle dog at 3 mg/kg. Type of data set: ADME, organism-based, Canis lupus familiaris. The settings on record: in vivo. In outline: as §2
The nature of data set [26]: Unchanged drug level in Beagle dog urine at 3 mg/kg, po and 1 mg/kg, iv after 24 hrs. The settings on record: read-out: Activity. Format: ADME, organism-based, Canis lupus familiaris. Summed up:
as §2

Data set [27] can be described thus: Ratio of drug level in brain to blood in CD rat at 1 mg/kg, iv. Type of data set: ADME, organism-based. Also on record: dose 1 mg/kg, route intravenous. The settings on record: read-out: BBR.
Data set [28] addresses Cytochrome P450 2D6 (Homo sapiens, UniProt P10635). Description: Inhibition of CYP2D6. Type of data set: ADME.
Data set [29] addresses T5, Cytochrome P450 1A2 (Homo sapiens, UniProt P05177).
T5 sequence (P05177 whole entry): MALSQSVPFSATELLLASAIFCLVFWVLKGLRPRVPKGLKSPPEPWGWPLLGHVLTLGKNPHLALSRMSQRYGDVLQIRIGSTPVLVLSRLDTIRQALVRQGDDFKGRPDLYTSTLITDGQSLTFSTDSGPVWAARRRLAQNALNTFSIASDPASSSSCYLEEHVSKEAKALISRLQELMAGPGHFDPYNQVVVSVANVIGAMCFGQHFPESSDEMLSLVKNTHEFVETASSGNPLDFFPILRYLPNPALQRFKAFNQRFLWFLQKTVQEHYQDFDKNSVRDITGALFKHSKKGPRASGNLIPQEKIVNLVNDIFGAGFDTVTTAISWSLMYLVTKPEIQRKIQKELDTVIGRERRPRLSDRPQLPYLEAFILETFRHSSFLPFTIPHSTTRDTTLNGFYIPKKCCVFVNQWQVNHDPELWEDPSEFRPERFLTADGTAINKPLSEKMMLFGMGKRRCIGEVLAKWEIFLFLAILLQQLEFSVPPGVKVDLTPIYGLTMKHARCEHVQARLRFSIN
Put plainly: Inhibition of CYP1A2. Type of data set: ADME.

The target in data set [30] is Cytochrome P450 2C9 (Homo sapiens, UniProt P11712). Put plainly: Inhibition of CYP2C9. Format: ADME.
Data set [31] deals with Cytochrome P450 2C19 (Homo sapiens, UniProt P33261). Put plainly: Inhibition of CYP2C19. Type of data set: ADME.
In data set [32] the target is Cytochrome P450 3A4 (Homo sapiens, UniProt P08684). Put plainly: Inhibition of CYP3A4. Format: ADME.
For data set [33], the system named is Cavia porcellus. Put plainly: Antiallergic rhinitis activity in conscious guinea pig assessed as duration of inhibition of histamine-induced nasal congestion at 0.1 to 1 mg/ml administered intranasally. Type of data set: functional.

T4 sequence (Q12809 whole entry): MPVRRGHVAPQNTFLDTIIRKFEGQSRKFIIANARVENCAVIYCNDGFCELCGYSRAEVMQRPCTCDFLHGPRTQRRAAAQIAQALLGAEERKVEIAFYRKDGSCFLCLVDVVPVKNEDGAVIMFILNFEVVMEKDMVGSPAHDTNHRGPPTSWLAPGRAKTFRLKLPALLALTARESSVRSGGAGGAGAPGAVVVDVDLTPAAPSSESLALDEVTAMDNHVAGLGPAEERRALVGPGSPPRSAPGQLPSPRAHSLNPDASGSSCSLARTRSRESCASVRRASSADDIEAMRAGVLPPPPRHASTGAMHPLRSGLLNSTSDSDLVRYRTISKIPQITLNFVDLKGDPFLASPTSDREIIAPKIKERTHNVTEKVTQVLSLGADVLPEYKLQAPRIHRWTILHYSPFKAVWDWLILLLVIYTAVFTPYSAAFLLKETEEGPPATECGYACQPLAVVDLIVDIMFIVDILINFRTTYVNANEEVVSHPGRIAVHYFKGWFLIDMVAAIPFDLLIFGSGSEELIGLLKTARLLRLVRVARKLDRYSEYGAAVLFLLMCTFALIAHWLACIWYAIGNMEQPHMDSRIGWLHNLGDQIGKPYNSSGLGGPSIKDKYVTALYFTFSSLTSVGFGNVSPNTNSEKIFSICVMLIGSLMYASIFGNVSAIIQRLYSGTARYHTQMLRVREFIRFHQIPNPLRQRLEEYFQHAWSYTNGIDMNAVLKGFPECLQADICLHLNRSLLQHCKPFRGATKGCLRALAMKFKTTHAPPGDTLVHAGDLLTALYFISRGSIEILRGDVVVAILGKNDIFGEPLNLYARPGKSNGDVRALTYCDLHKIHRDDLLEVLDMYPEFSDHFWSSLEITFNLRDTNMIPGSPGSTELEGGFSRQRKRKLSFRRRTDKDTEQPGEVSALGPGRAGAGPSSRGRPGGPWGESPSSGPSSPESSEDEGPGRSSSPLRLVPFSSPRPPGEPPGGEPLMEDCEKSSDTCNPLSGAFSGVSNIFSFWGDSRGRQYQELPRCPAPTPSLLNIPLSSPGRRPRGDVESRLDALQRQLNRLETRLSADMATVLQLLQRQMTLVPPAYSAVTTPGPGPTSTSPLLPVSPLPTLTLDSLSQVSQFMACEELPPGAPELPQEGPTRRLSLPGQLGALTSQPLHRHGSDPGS
T1 sequence (P35367 whole entry): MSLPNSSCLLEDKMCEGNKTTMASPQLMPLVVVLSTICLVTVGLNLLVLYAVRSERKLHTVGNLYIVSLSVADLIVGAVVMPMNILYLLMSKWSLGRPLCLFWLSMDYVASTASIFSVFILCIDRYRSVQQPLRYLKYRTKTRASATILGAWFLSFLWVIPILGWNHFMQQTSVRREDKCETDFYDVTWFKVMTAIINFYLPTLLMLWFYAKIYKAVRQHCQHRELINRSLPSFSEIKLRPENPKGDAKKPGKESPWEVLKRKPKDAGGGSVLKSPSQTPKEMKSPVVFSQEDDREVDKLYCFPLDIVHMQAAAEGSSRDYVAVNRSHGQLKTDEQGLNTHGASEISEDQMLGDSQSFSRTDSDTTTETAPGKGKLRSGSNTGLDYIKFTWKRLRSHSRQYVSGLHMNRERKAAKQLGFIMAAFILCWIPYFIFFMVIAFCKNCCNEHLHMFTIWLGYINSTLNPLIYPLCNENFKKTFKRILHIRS
Chain of Cytochrome P450 2D6 (P10635 whole entry): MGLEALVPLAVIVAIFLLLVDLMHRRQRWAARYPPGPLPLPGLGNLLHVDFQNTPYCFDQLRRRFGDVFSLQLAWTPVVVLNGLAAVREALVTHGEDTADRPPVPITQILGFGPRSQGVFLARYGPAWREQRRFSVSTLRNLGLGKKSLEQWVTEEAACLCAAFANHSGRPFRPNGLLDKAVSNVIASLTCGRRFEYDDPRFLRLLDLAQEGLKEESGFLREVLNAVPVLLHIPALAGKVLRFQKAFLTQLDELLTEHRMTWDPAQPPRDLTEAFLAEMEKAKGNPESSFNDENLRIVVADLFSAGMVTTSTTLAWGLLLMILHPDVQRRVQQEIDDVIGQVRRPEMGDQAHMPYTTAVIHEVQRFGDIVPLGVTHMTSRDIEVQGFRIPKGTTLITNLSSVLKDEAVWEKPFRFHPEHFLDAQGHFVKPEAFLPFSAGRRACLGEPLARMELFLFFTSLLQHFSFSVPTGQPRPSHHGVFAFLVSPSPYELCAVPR
Chain of Cytochrome P450 3A4 (P08684 whole entry): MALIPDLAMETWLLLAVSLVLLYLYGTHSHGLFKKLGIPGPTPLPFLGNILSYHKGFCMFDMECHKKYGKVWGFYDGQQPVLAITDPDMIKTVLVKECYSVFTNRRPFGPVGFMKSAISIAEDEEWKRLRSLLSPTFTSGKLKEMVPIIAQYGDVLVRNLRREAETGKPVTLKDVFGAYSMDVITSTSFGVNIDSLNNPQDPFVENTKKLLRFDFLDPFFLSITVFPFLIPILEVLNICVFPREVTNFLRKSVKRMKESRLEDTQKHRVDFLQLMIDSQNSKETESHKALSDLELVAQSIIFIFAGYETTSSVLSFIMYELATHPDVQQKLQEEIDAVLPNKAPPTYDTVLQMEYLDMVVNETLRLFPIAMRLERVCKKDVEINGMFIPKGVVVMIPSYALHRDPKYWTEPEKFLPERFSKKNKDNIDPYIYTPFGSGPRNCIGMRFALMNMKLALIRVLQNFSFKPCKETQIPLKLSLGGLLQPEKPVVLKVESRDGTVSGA
Chain of Cytochrome P450 2C9 (P11712 whole entry): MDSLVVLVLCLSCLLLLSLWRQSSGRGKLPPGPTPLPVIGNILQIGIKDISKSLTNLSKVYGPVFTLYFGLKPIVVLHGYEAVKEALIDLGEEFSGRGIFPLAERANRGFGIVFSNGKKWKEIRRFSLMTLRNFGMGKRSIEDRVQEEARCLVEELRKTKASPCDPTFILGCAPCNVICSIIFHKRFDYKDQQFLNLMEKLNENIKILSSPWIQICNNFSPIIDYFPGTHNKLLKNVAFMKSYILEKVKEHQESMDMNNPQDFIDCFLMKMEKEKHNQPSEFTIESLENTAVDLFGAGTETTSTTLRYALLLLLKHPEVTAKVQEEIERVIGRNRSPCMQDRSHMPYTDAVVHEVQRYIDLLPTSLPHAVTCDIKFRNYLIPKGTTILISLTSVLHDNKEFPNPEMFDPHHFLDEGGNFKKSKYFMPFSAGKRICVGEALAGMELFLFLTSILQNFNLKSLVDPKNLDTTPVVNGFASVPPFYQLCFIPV
Chain of Histamine H4 receptor (Q9H3N8 whole entry): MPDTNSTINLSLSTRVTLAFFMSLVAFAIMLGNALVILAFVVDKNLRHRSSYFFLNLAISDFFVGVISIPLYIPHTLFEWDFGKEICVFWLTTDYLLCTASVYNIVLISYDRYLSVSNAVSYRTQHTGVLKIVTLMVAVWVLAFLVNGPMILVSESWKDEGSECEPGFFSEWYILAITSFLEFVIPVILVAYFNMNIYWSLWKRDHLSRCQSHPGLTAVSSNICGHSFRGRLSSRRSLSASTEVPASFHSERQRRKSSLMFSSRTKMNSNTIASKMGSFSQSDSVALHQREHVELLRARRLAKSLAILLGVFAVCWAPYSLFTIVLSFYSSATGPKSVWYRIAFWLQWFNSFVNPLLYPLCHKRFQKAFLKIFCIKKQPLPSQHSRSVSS
Chain of Cytochrome P450 2C19 (P33261 whole entry): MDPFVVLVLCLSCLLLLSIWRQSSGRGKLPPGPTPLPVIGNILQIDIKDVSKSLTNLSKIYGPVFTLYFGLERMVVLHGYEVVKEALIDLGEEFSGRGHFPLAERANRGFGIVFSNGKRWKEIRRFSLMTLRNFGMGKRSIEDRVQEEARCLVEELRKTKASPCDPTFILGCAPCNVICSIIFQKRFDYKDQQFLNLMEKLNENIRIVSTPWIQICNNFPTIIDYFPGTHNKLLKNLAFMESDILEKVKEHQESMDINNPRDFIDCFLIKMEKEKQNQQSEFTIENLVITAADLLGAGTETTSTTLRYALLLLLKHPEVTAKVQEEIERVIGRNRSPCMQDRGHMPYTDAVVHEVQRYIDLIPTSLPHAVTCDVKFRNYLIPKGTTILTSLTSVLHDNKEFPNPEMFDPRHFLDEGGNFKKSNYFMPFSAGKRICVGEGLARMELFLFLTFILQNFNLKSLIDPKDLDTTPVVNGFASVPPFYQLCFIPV
Chain of Histamine H2 receptor (P25021 whole entry): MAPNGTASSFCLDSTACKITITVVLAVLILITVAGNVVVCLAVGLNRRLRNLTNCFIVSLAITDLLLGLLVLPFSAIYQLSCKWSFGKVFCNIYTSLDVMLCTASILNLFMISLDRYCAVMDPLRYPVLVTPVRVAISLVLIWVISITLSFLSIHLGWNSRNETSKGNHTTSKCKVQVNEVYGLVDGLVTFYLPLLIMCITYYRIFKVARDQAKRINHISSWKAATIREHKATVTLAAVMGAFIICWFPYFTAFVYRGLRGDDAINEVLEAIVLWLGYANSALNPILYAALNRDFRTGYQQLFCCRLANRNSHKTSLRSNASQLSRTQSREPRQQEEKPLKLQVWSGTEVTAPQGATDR

Usually logD stands for lipophilicity at a set pH, counting ionised and neutral species. As usually defined, the solubility is the concentration that dissolves in the medium under given conditions. Higher therefore signals much dissolved substance. `CN1CCCC(n2nc(Cc3ccc(Cl)cc3)c3ccccc3c2=O)CC1.Cl` (racemic) [AZELASTINE HYDROCHLORIDE]: the logD in [1] was determined as 2.25. The compound also registered a solubility in [2] of 144 µg/mL.

For orientation: Ki means the dissociation constant of the complex between target and ligand, obtained from inhibition or displacement. A word on the IC50: it is the concentration at which inhibition is half-maximal. By half-life is commonly meant the time in which the quantity being followed falls by half. What is called bioavailability is dose-corrected exposure relative to a reference, in per cent. Turning to `O=c1c2ccccc2c(Cc2ccc(Cl)cc2)nn1C[C@H]1CCCN1CCCCc1ccc(OCCCN2CCCCCC2)cc1` [GSK-1004723], the Ki was 10 nM in data set [3], 39.8 nM in data set [4] and 31.6 nM in data set [5]. Also, in data set [6], the Kb was 0.794 nM. In addition, the IC50 was 50.1 nM in data set [7]; 10000 nM in data set [8]; 10000 nM in data set [9]; 40 nM in data set [28]; more than 3000 nM in [29]; more than 3000 nM in [30]. In addition, the values for the half-maximal inhibitory concentration (IC50) in [31] and in [32] were more than 3000 nM and 300 nM, respectively. For the same compound, the “inhibition (INH)” value in [10] is “Active”. In addition, the Activity entry in data set [11] is on record as “Non-toxic”. The Stability result in [12] is “Stable”; in data set [13], “Unstable”; in data set [14], “Stable”; in [15], “Stable”. Moreover, the results for the clearance in [16] and in data set [17] were 30 mL/min/kg and 27 mL/min/kg, respectively. Besides, the Vd in data set [18] is 3.9 L/kg; in data set [19], 22 L/kg. Further, the half-life in data set [20] was 2.2 h; in data set [21] it was 9.4 h. Moreover, the LBF was found to be 35% in data set [22] and 87% in data set [23]. Besides, the bioavailability in data set [24] was determined as 4%; in [25], 19%. In addition, the dose excreted at 24 h in data set [26] was less than 1%. The Kp in data set [27] amounted to 0.6. Moreover, in [33], the Time worked out at 72 h.

(Values after ChEMBL document CHEMBL1764974, “The discovery of phthalazinone-based human H1 and H3 single-ligand antagonists suitable for intranasal administration for the treatment of allergic rhinitis” (J Med Chem, 2011).)
